Data from ChEMBL document CHEMBL1137995, “Synthesis of some newer analogues of substituted dibenzoyl phenol as potent anti-inflammatory agents” (Bioorg Med Chem Lett, 2004).
Calls of active or inactive are those of the source. No cut-off for these calls is given here.

Tests used:
Rattus norvegicus [1] = assay: Percent of carageenam induced paw oedema inhibition in rat as a measure of anti-inflammatory activity at 20 mg/kg dose on peroral administration; type: functional; details: route oral
Procedure, shortened: (§1)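 Albino rats (125–160 g), five per group, dosed orally at 20, 40 or 80 mg/kg. After 30 min, 0.2 mL of 1% carrageenan in 0.9% NaCl was injected subcutaneously into the plantar aponeurosis of the hind paw. Paw volume was read by water plethysmometer at injection and at 3 h. Inhibition = (1 − Gt/Gc) × 100 against a carrageenan-only control group of five rats.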

Rattus norvegicus [2] = assay: Ulcerogenic activity was measured in fasting rat with hyperaemia on peroral administration of 400 mg/kg; type: functional; details: route oral
Procedure, shortened: (§2)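 Rats (200–230 g), ten per group, fasted 24 h, given a single oral dose of 100, 200 or 400 mg/kg. Animals were killed 5 h after dosing. Stomach and small intestine were examined under a microscope for hyperaemia, epithelial shedding, petechiae, frank haemorrhage, and erosion or ulceration. Values are percent of animals showing hyperaemia or showing ulcer.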

Rattus norvegicus [3] = assay: Ulcerogenic activity was measured in fasting rat with ulcer on peroral administration of 200 mg/kg; type: functional; details: route oral; procedure, shortened: as §2
Rattus norvegicus [4] = assay: Ulcerogenic activity was measured in fasting rat with ulcer on peroral administration of 100 mg/kg; type: functional; details: route oral; procedure, shortened: as §2
Rattus norvegicus [5] = assay: Ulcerogenic activity was measured in fasting rat with hyperaemia on peroral administration of 100 mg/kg; type: functional; details: route oral; procedure, shortened: as §2
Oryctolagus cuniculus [6] = species: Oryctolagus cuniculus; assay: Percent inhibition of cyclooxygenase activity of compound at 10 uM concentration; type: functional
Procedure, shortened: (§3)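 Microsomes came from rabbit distal colon mucosa, homogenized in Tris pH 8.0, centrifuged, resuspended and recentrifuged, and used immediately. Microsomes were preincubated with test agent 10 min at 37 °C in Tris–HCl pH 8.0 containing 2 mM glutathione, 5 mM L-tryptophan and 1 µM haematin. Then 20 µM arachidonic acid with [1-14C] tracer was added and reacted 5 min at 37 °C. PGE2 was separated by HPLC, radioactivity counted by scintillation, and inhibition taken against paired controls.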

Rattus norvegicus [7] = assay: Ulcerogenic activity was measured in fasting rat with hyperaemia on peroral administration of 200 mg/kg; type: functional; details: route oral; procedure, shortened: as §2
Rattus norvegicus [8] = assay: Ulcerogenic activity was measured in fasting rat with ulcer on peroral administration of 400 mg/kg; type: functional; details: route oral; procedure, shortened: as §2
Rattus norvegicus [9] = assay: Percent of carageenam induced paw oedema inhibition in rat as a measure of anti-inflammatory activity at 40 mg/kg dose on peroral administration; type: functional; details: route oral; procedure, shortened: as §1
Rattus norvegicus [10] = assay: Percent of carageenam induced paw oedema inhibition in rat as a measure of anti-inflammatory activity at 80 mg/kg dose on peroral administration; type: functional; details: route oral; procedure, shortened: as §1
[11] = Acute lethal dose of compound was determined in mice when administered perorally; type: ADME; details: mouse, in vivo, po; read-out: ALD50
Procedure, shortened: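 Albino mice (25–30 g), groups of 10 per dose level, given test compound at several dose levels. Percent mortality in each group was recorded 24 h after dosing. The approximate 50% lethal dose (ALD50) was calculated by the Smith method.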

Rattus norvegicus [12] = species: Rattus norvegicus; assay: Effective dose of compound for anti-inflammatory activity; type: functional
Oryctolagus cuniculus [13] = species: Oryctolagus cuniculus; assay: Percent inhibition of cyclooxygenase activity of compound at 10 uM concentration; No inhibition; type: functional; procedure, shortened: as §3

Cc1ccc(C(=O)c2cc(C(=O)c3ccccc3)cc(C)c2O)cc1
Antiinflammatory Activity (Rattus norvegicus [1]): 20.1% | Ulcerogenic activity (Rattus norvegicus [2]): 100% | Ulcerogenic activity (Rattus norvegicus [3]): 20% | Ulcerogenic activity (Rattus norvegicus [4]): 10% | Ulcerogenic activity (Rattus norvegicus [5]): 70% | Inhibition (Oryctolagus cuniculus [6]): 40% | Ulcerogenic activity (Rattus norvegicus [7]): 90% | Ulcerogenic activity (Rattus norvegicus [8]): 40% | Antiinflammatory Activity (Rattus norvegicus [9]): 29.1% | Antiinflammatory Activity (Rattus norvegicus [10]): 62.8% | LD50 [11]: > 1000 mg/kg | ED50 (Rattus norvegicus [12]): 62.5 mg/kg

Cc1cc(C(=O)c2ccccc2C)c(O)c(C(=O)c2ccccc2C)c1
Antiinflammatory Activity (Rattus norvegicus [1]): 16.6% | Ulcerogenic activity (Rattus norvegicus [2]): 90% | Ulcerogenic activity (Rattus norvegicus [3]): 10% | Ulcerogenic activity (Rattus norvegicus [4]): 5% | Ulcerogenic activity (Rattus norvegicus [5]): 50% | Inhibition (Oryctolagus cuniculus [6]): 70% | Ulcerogenic activity (Rattus norvegicus [7]): 70% | Ulcerogenic activity (Rattus norvegicus [8]): 15% | Antiinflammatory Activity (Rattus norvegicus [9]): 33.2% | Antiinflammatory Activity (Rattus norvegicus [10]): 64.1% | LD50 [11]: > 1000 mg/kg | ED50 (Rattus norvegicus [12]): 77.2 mg/kg

Cc1ccc(C(=O)c2cc(C)cc(C(=O)c3ccc(C)cc3)c2O)cc1
Antiinflammatory Activity (Rattus norvegicus [1]): 22.2% | Ulcerogenic activity (Rattus norvegicus [2]): 100% | Ulcerogenic activity (Rattus norvegicus [3]): 30% | Ulcerogenic activity (Rattus norvegicus [4]): 20% | Ulcerogenic activity (Rattus norvegicus [5]): 50% | Inhibition (Oryctolagus cuniculus [6]): 87% | Ulcerogenic activity (Rattus norvegicus [7]): 70% | Ulcerogenic activity (Rattus norvegicus [8]): 40% | Antiinflammatory Activity (Rattus norvegicus [9]): 45.4% | Antiinflammatory Activity (Rattus norvegicus [10]): 77.1% | LD50 [11]: > 1000 mg/kg | ED50 (Rattus norvegicus [12]): 60.2 mg/kg

Cc1ccccc1C(=O)c1cc(C)c(O)c(C(=O)c2ccccc2)c1
Antiinflammatory Activity (Rattus norvegicus [1]): 14.1% | Ulcerogenic activity (Rattus norvegicus [2]): 100% | Ulcerogenic activity (Rattus norvegicus [3]): 20% | Ulcerogenic activity (Rattus norvegicus [4]): 10% | Ulcerogenic activity (Rattus norvegicus [5]): 40% | Inhibition (Oryctolagus cuniculus [6]): 20% | Ulcerogenic activity (Rattus norvegicus [7]): 60% | Ulcerogenic activity (Rattus norvegicus [8]): 40% | Antiinflammatory Activity (Rattus norvegicus [9]): 29.5% | Antiinflammatory Activity (Rattus norvegicus [10]): 55.3% | LD50 [11]: > 1000 mg/kg | ED50 (Rattus norvegicus [12]): 78.3 mg/kg

CCCCC1C(=O)N(c2ccccc2)N(c2ccccc2)C1=O [PHENYLBUTAZONE]
Antiinflammatory Activity (Rattus norvegicus [1]): 31.3% | Ulcerogenic activity (Rattus norvegicus [2]): 90% | Ulcerogenic activity (Rattus norvegicus [3]): 60% | Ulcerogenic activity (Rattus norvegicus [4]): 30% | Ulcerogenic activity (Rattus norvegicus [5]): 30% | Inhibition (Oryctolagus cuniculus [6]): 89% | Ulcerogenic activity (Rattus norvegicus [7]): 60% | Ulcerogenic activity (Rattus norvegicus [8]): 90% | Antiinflammatory Activity (Rattus norvegicus [9]): 35.5% | Antiinflammatory Activity (Rattus norvegicus [10]): 57.2%

Cc1cc(C(=O)c2ccccc2)c(O)c(C(=O)c2ccccc2)c1
Antiinflammatory Activity (Rattus norvegicus [1]): 13.7% | Ulcerogenic activity (Rattus norvegicus [2]): 60% | Ulcerogenic activity (Rattus norvegicus [3]): 50% | Ulcerogenic activity (Rattus norvegicus [4]): 40% | Ulcerogenic activity (Rattus norvegicus [5]): 20% | inhibition (Oryctolagus cuniculus [13]): inactive | Ulcerogenic activity (Rattus norvegicus [7]): 40% | Ulcerogenic activity (Rattus norvegicus [8]): 80% | Antiinflammatory Activity (Rattus norvegicus [9]): 22.2% | Antiinflammatory Activity (Rattus norvegicus [10]): 45.5% | LD50 [11]: > 1000 mg/kg | ED50 (Rattus norvegicus [12]): 77.5 mg/kg

CC(=O)Oc1ccccc1C(=O)O [ASPIRIN]
Antiinflammatory Activity (Rattus norvegicus [1]): 30.4% | Ulcerogenic activity (Rattus norvegicus [2]): 90% | Ulcerogenic activity (Rattus norvegicus [3]): 90% | Ulcerogenic activity (Rattus norvegicus [4]): 80% | Ulcerogenic activity (Rattus norvegicus [5]): 30% | Inhibition (Oryctolagus cuniculus [6]): 99% | Ulcerogenic activity (Rattus norvegicus [7]): 60% | Ulcerogenic activity (Rattus norvegicus [8]): 90% | Antiinflammatory Activity (Rattus norvegicus [9]): 35.5% | Antiinflammatory Activity (Rattus norvegicus [10]): 59.6% | ED50 (Rattus norvegicus [12]): 98.3 mg/kg

Cc1cc(C(=O)c2cccc(Cl)c2)c(O)c(C(=O)c2cccc(Cl)c2)c1
Antiinflammatory Activity (Rattus norvegicus [1]): 30.3% | Ulcerogenic activity (Rattus norvegicus [2]): 90% | Ulcerogenic activity (Rattus norvegicus [3]): 20% | Ulcerogenic activity (Rattus norvegicus [4]): 10% | Ulcerogenic activity (Rattus norvegicus [5]): 30% | inhibition (Oryctolagus cuniculus [13]): inactive | Ulcerogenic activity (Rattus norvegicus [7]): 60% | Ulcerogenic activity (Rattus norvegicus [8]): 12% | Antiinflammatory Activity (Rattus norvegicus [9]): 48.2% | Antiinflammatory Activity (Rattus norvegicus [10]): 94.1% | LD50 [11]: > 1000 mg/kg | ED50 (Rattus norvegicus [12]): 51.2 mg/kg
